From PMC5034689 (Molecular Metabolism, 2016)

What was measured:
[1] = Plasma and tissue availability after a single intraperitoneal TNP injection; type: in vivo, mice
How it was run: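 Chow-fed mice received a single i.p. injection (20 mg/kg) in DMSO:Tween 80:water (1:1:8). Plasma levels were followed 1–6 h after dosing. Liver, skeletal muscle, white and brown adipose tissue and brain were collected 6 h after dosing to measure tissue concentrations.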

DIO mice [2] = assay: Short-term TNP treatment of DIO mice; type: in vivo, C57BL6 mice; settings: 20 mg/kg BW daily
How it was run: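 Mice fed HFD for 8 weeks received daily 20 mg/kg test compound with continued HFD (vehicle n = 6, treated n = 8). Food intake was measured after 7 days. GTT (glucose 2 g/kg i.p.) and ITT (insulin 0.75 U/kg i.p.) were done on days 12 and 17 after a 5 h fast. Tissues were taken on day 18. Akt S473 was immunoblotted from RIPA lysates, with densitometry n = 3.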

Recombinant human IP6K1 [3] = target: T1, Recombinant human IP6K1 (Homo sapiens, UniProt Q92551); assay: IP6K1 activity assay in vitro, SDS-PAGE assay; type: biochemical; settings: TNP 1 μM
T1 sequence (Q92551 whole entry): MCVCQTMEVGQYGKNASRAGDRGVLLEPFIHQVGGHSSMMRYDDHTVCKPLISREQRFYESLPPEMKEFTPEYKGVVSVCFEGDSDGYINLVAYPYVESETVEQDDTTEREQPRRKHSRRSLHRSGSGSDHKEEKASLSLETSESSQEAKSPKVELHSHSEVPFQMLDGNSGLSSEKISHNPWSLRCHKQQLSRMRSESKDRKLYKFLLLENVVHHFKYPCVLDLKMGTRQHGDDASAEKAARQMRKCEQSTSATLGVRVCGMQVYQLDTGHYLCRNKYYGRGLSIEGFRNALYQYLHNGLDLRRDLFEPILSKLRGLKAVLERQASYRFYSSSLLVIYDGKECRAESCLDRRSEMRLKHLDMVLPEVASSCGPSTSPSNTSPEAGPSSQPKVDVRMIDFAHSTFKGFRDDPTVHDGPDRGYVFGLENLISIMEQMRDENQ
How it was run: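 Recombinant human IP6K1 (100 ng, purified from E. coli) was incubated in 20 mM Tris pH 7.4 with 5 mM MgCl2, 5 nmol IP6, 1 mM ATP and 1 mM DTT. DMSO or 1 μM test compound was added. IP6 conversion to 5-IP7 was resolved and read by SDS-PAGE.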

chow-fed male mice = assay: Long-term TNP treatment on fertility of chow-fed male mice; type: in vivo; settings: 10 mg/kg BW daily for 15 weeks, chow-fed WT
How it was run: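 Six-week-old chow-fed male mice were injected daily with 10 mg/kg test compound for 4 weeks. They were then used for breeding while injections continued another 11 weeks (15 weeks total). Each male took part in 4 rounds of harem breeding, the last after 14 weeks of treatment.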

[4] = system: human promyelocytic leukemia (HL60) cells; settings: cited from earlier work
CYP2C9 = CYP2C9 (Homo sapiens, UniProt P11712); assay: CYP450 inhibition in human hepatic microsomes, CYP2C9; type: in vitro ADME; settings: liver microsomes, probe tolbutamide (hydroxylation to hydroxytolbutamide)
Chain of CYP2C9 (P11712 whole entry): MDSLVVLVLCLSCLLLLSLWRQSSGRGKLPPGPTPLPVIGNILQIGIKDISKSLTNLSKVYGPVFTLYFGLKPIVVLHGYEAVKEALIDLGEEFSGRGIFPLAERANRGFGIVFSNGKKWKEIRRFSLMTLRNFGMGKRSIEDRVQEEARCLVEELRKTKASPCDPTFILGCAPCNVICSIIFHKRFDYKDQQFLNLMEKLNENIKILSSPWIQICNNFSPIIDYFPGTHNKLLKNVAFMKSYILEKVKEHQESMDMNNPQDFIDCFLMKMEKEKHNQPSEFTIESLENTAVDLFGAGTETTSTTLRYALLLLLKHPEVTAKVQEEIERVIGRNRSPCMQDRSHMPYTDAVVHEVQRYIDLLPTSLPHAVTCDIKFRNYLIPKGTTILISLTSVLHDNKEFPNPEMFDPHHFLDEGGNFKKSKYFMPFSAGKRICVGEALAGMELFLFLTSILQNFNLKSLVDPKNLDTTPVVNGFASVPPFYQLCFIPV

[5] = Plasma protein binding, equilibrium dialysis, summary over species; type: in vitro ADME; settings: human, mouse, rat
How it was run: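 Binding was measured by rapid equilibrium dialysis in triplicate, starting at 1 μM drug in the plasma chamber against PBS. Plates were shaken 6 h at 37 °C. Samples were matrix-matched to 1:1 plasma:PBS and quantified by LC-MS/MS. Fraction bound = ([plasma] − [PBS])/[plasma].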

MIN6 cells = settings: cited from earlier work
71 unrelated kinases = settings: cited from earlier work
HFD-fed mice = assay: Long-term TNP for protection against DIO; type: in vivo, C57BL6 mice
How it was run: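 Male C57BL6 mice, chow-fed to 2 months of age, started HFD together with daily injections (10 mg/kg; vehicle DMSO:Tween 80:water 1:1:8) for 10 weeks, n = 6/group, 23 °C. Body weight was recorded weekly. In week 5, CLAMS ran 36 h acclimatization then 48 h of VO2, VCO2 and locomotor recording. RER = VCO2/VO2, and EE was normalized to lean mass. Week-7 food intake was measured by BioDAQ (2 days acclimatization, 4 days recorded).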

CYP2D6 = CYP2D6 (Homo sapiens, UniProt P10635); assay: CYP450 inhibition in human hepatic microsomes, CYP2D6; type: in vitro ADME; settings: liver microsomes, probe bufuralol (hydroxylation to 4′-hydroxybufuralol)
Chain of CYP2D6 (P10635 whole entry): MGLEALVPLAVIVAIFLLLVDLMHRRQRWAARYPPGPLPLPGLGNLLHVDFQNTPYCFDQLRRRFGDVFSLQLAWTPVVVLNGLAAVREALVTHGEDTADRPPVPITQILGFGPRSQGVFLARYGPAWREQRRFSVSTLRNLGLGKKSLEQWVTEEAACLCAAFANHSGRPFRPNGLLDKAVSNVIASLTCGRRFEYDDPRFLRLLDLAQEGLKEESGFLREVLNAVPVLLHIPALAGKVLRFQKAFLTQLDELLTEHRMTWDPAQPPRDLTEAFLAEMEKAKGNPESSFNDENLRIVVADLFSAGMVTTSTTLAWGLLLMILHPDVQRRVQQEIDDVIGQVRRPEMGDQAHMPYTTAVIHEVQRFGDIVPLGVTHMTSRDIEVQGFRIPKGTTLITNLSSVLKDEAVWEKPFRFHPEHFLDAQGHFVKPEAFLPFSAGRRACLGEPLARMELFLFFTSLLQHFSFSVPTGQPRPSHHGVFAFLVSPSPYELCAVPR

Recombinant human IP6K1 [6] = target: T1, Recombinant human IP6K1; assay: IP6K1 activity assay in vitro, radiochemical assay; type: biochemical; settings: TNP 1 μM
How it was run: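 Recombinant human IP6K1 (100 ng) was incubated 1 h in 20 mM Tris pH 7.4 with 5 mM MgCl2, 2 nmol IP6, [3H]IP6 (130 nCi), 1 mM ATP and 1 mM DTT, plus DMSO or 1 μM test compound. 5-IP7 was resolved by HPLC, with activity expressed relative to DMSO (100%). Run in triplicate.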

IP6K1-KO mice = assay: Long-term TNP for reversal of DIO in IP6K1-KO mice; type: in vivo
How it was run: (§1)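 Inbred IP6K1-KO mice (seventh generation) and WT littermates, n = 4/group, received HFD for 8 weeks, then daily injections (10 mg/kg) with continued HFD for 10 weeks. GTT was done at week 5: 5 h fast, glucose 2 g/kg i.p., tail-vein glucometer readings including time 0. After 10 weeks, fat, lean and fluid masses were measured by LF-NMR, and mice were sacrificed after a 5 h fast.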

DIO WT mice = assay: Long-term TNP for reversal of DIO in WT mice; type: in vivo
How it was run: as §1

DIO mice [7] = assay: Long-term TNP treatment of DIO mice at thermoneutral temperature; type: in vivo
How it was run: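 Following the initial phase, vehicle or test compound was injected for another 8 weeks, n = 6/group. Body weight was recorded weekly. ITT was done at week 4: 5 h fast, human insulin 0.75 U/kg i.p., tail-vein glucometer. At 8 weeks, mice were sacrificed after a 5 h fast. Cardiac-puncture serum was assayed for cholesterol and HDL by a metabolic core.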

[8] = 10 mg/kg BW daily, 5th week, CLAMS
[9] = 10 mg/kg BW daily, 10 weeks, WT
[10] = 10 mg/kg BW daily, 10 weeks, WT, vs vehicle
[11] = after 5 weeks of TNP treatment, WT

Crossing of the BBB ([1]; mice): does not efficiently cross the BBB | half-life ([1]; mouse, plasma, ip, 20 mg/kg): ~6 h | TNP concentration in plasma ([1]; single dose 20 mg/kg i.p., chow fed mice, 1–6 h post-treatment): 5 to 10 µM | IP6K1 activity (Recombinant human IP6K1 [3]): inhibits IP6K1 activity | Sterility of males (chow-fed male mice): do not display sterility | inhibition at 10 μM (CYP2C9): 92% | fraction unbound at 6 h, 1 μM [5]: 0.07 to 0.1 | inhibition at 10 μM (CYP2D6): 76% | IP6K1 catalytic activity (Recombinant human IP6K1 [6]): blocks the catalytic activity of IP6K1 | Testis morphology (DIO WT mice; 10 mg/kg BW daily, 10 weeks, DIO mice): unaltered | Histological morphology and weight of heart and kidney (DIO WT mice; 10 mg/kg BW daily, 10 weeks, vs vehicle): similar | CA1 neuronal density (DIO WT mice; long-term TNP treatment, WT and IP6K1-KO mice, stereological analysis): did not significantly alter
Structure (SMILES): O=[N+]([O-])c1ccc(CNc2nc(NCc3cccc(C(F)(F)F)c3)nc3[nH]cnc23)cc1 [TNP, N6-(4-nitrobenzyl)-N2-(3-(trifluoromethyl)benzyl)-9H-purine-2,6-diamine]
Glucose disposal following glucose injection (GTT) (DIO mice [2]; 12th day): efficient glucose disposal | Glucose disposal following insulin injection (ITT) (DIO mice [2]; 17th day): disposes glucose more efficiently | Fatty liver (histology) (DIO mice [2]; 18 days): ameliorates fatty liver | Serum glycerol levels (DIO mice [2]; 18 days): does not alter | Serum insulin level (DIO mice [2]; 18 days): not significantly altered | Serum levels of cholesterol or triglycerides (DIO mice [2]; 18 days): not altered | Reduction of fat mass by treatment (DIO mice [2]; 18 days, DIO mice, QNMR): ~3 g | Akt S473 phosphorylation in the IWAT depot, enhancement vs vehicle (DIO mice [2]; 18 days, densitometry): 4 fold | Serum levels of AST and ALT (DIO mice [2]; 18 days, vs vehicle): less | UCP1 mRNA expression in the IWAT (DIO mice [2]; 18 days, vs vehicle): higher | Weight of the EWAT depot (DIO mice [2]; 18 days, vs vehicle): significantly less | Daily energy intake (DIO mice [2]; after 7 days): does not influence daily energy intake | Ca2+ levels [4]: slightly elevates | Insulin secretion (MIN6 cells): reduces insulin secretion | Effect on 71 unrelated kinases (71 unrelated kinases): does not influence | Lean mass (HFD-fed mice; 10 mg/kg BW daily): unaltered | Average RER (HFD-fed mice; [8]): unaltered | Average activity (HFD-fed mice; [8]): unaltered | Energy expenditure (EE) (HFD-fed mice; [8]): higher EE especially during nighttime | VO2 consumption (HFD-fed mice; [8]): higher VO2 consumption | Daily energy intake (HFD-fed mice; 10 mg/kg BW daily, 7th week, vs vehicle): similar | Glucose disposal following glucose (GTT) and insulin injections (ITT) (HFD-fed mice; 10 mg/kg BW daily, 8th and 9th week): efficient glucose disposals | Body weight gain (HFD-fed mice; 10 mg/kg BW daily, after 10 weeks (injection stopped)): 2.9 g | Body weight (HFD-fed mice; 10 mg/kg BW daily, after 10 weeks of HFD and TNP): 27.8 g | Glucose disposal following glucose injection (GTT) (HFD-fed mice; 2 weeks after TNP withdrawal): efficient glucose disposal | Body weight gain (HFD-fed mice; 18-week, eight weeks after TNP withdrawal): 19.3 g | Body weight (HFD-fed mice; 18-week, eight weeks after TNP withdrawal, HFD continued): 44.3 g | Glucose tolerance (GTT) (HFD-fed mice; four weeks after TNP withdrawal): become glucose intolerant | Body weight (HFD-fed mice; onset of the experiment (before treatment)): 24.9 g | Weight gain during the withdrawal period (HFD-fed mice; weeks 10 to 18, TNP-withdrawn mice): 16.4 g | TNP mediated weight loss (IP6K1-KO mice; 10 mg/kg BW daily, 10 weeks): resistant to Rev-TNP mediated weight loss | Total fat, lean, and fluid masses (IP6K1-KO mice; 10 mg/kg BW daily, 10 weeks): unaltered | Body weight (IP6K1-KO mice; 10 mg/kg BW daily, after 10-week of treatment): ~33 g | Glucose disposal (GTT) (IP6K1-KO mice; after 5 weeks of TNP treatment): not altered | Serum insulin level (DIO WT mice; 10 mg/kg BW daily, 10 weeks, HFD-fed WT): reduces serum insulin level | Serum cholesterol level (DIO WT mice; [9]): reduces serum cholesterol level | UCP1 expression (DIO WT mice; [9]): enhances UCP1 expression | Liver weight (DIO WT mice; [10]): substantially less | Total fat mass (QNMR) (DIO WT mice; [10]): significantly less | Reduction in body weight vs vehicle (DIO WT mice; 10 mg/kg BW daily, after 10-week of treatment, WT): ~10 g | Body weight (DIO WT mice; 10 mg/kg BW daily, after 10 weeks of injection, DIO WT): 36.9 g | Fasting blood glucose (DIO WT mice; [11]): reduces fasting blood glucose | Glucose disposal (GTT) (DIO WT mice; [11]): enhances glucose disposal | Glucose disposal following exogenous insulin treatment (ITT) (DIO mice [7]; 30 °C, after 4-weeks of TNP injection): significantly improved | Average decrease in body weight (DIO mice [7]; 30 °C, after 8-weeks of injection): ~0.7 g | Serum levels of total cholesterol and HDL (DIO mice [7]; thermoneutral temperature): unaltered at thermoneutral temperature
